Source: ChEMBL document CHEMBL5058577, “EUbOPEN Chemogenomics Library 2 (Multiplex)” (2022)

Tested on: HEK-293T
Test: Multiplex assay against HEK293T
Format: toxicity, cell-based
Conditions: human
Outline: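 Live cells were stained at seeding with Hoechst33342, BioTracker Green Microtubule Cytoskeleton Dye, MitoTracker Red and Annexin V Alexa Fluor 680, then imaged on a CQ1 microscope at 37°C and 5% CO2 after compound addition. CellPathfinder machine-learning gating split cells into Hoechst high-intensity objects or normal cells. Normal cells were split into healthy, pyknosed or fragmented nuclei, and pyknosed cells into mitotic or apoptotic. Tubulin, mitochondrial-mass and membrane-permeability phenotypes are per cents of healthy-nucleus cells.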

[1] = 12 h, 1 µM, compound concentration 1 uM, replicate 1
[2] = 12 h, 1 µM, compound concentration 1 uM, replicate 2
[3] = 12 h, 10 µM, compound concentration 10 uM, replicate 1
[4] = 12 h, 10 µM, compound concentration 10 uM, replicate 2
[5] = 24 h, 1 µM, compound concentration 1 uM, replicate 1
[6] = 24 h, 1 µM, compound concentration 1 uM, replicate 2
[7] = 24 h, 10 µM, compound concentration 10 uM, replicate 1
[8] = 24 h, 10 µM, compound concentration 10 uM, replicate 2
[9] = 48 h, 1 µM, compound concentration 1 uM, replicate 1
[10] = 48 h, 1 µM, compound concentration 1 uM, replicate 2
[11] = 48 h, 10 µM, compound concentration 10 uM, replicate 1
[12] = 48 h, 10 µM, compound concentration 10 uM, replicate 2

In the case of `COc1ccc2c(c1)C(C(=O)N(Cc1ccc(N(C)C)cc1)c1ccc(C(C)C)cc1)CCC2.Cl` (configuration not stated), the “Population Apoptotic (%)” value [1] is reported as 30%, the “Population Fragmented Nuclei (%)” value [1] is reported as 6% and the “Population Healthy Nuclei (%)” value [1] is reported as 80%. The “Population Hoechst High Intensity Objects (%)” value [1] was 7%, the “Population Membrane Permeable-Phenotype (%)” value [1] was 0% and the “Population Mitochondria Different-Phenotype (%)” value [1] was 39%. For the same molecule, the “Population Mitotic Cells (%)” value [1] was 70%, the “Population Normal (%)” value [1] was 92% and the “Population Pyknosed Nuclei (%)” value [1] was 13%. The “Population Tubulin-Different-Phenotype (%)” value [1] was 27%, the “Total Cell Count” value [1] was 413 and the “Population Apoptotic (%)” value [2] was 43%. For the same molecule, the “Population Fragmented Nuclei (%)” value [2] was 5%, the “Population Healthy Nuclei (%)” value [2] was 79% and the “Population Hoechst High Intensity Objects (%)” value [2] was 4%. The “Population Mitochondria Different-Phenotype (%)” value [2] was 61%, the “Population Mitotic Cells (%)” value [2] was 56% and the “Population Normal (%)” value [2] was 95%. The “Population Pyknosed Nuclei (%)” value [2] was 14%, the “Population Tubulin-Different-Phenotype (%)” value [2] was 23% and the “Total Cell Count” value [2] was 330. The “Population Apoptotic (%)” value [3] was 60%, the “Population Fragmented Nuclei (%)” value [3] was 9% and the “Population Healthy Nuclei (%)” value [3] was 78%. For the same molecule, the “Population Hoechst High Intensity Objects (%)” value [3] was 10%, the “Population Membrane Permeable-Phenotype (%)” value [3] was 0% and the “Population Mitochondria Different-Phenotype (%)” value [3] was 60%. The “Population Mitotic Cells (%)” value [3] was 39%, the “Population Normal (%)” value [3] was 89% and the “Population Pyknosed Nuclei (%)” value [3] was 11%. For the same molecule, the “Population Tubulin-Different-Phenotype (%)” value [3] was 64%, the “Total Cell Count” value [3] was 383 and the “Population Apoptotic (%)” value [4] was 63%. The “Population Fragmented Nuclei (%)” value [4] was 4%, the “Population Healthy Nuclei (%)” value [4] was 77% and the “Population Hoechst High Intensity Objects (%)” value [4] was 6%. The “Population Mitochondria Different-Phenotype (%)” value [4] was 75%, the “Population Mitotic Cells (%)” value [4] was 36% and the “Population Normal (%)” value [4] was 93%. The “Population Pyknosed Nuclei (%)” value [4] was 17%, the “Population Tubulin-Different-Phenotype (%)” value [4] was 57% and the “Total Cell Count” value [4] was 361. For the same molecule, the “Population Apoptotic (%)” value [5] was 31%, the “Population Fragmented Nuclei (%)” value [5] was 9% and the “Population Healthy Nuclei (%)” value [5] was 81%. The “Population Hoechst High Intensity Objects (%)” value [5] was 3%, the “Population Membrane Permeable-Phenotype (%)” value [5] was 0% and the “Population Mitochondria Different-Phenotype (%)” value [5] was 20%. The “Population Mitotic Cells (%)” value [5] was 68%, the “Population Normal (%)” value [5] was 96% and the “Population Pyknosed Nuclei (%)” value [5] was 8%. For the same molecule, the “Population Tubulin-Different-Phenotype (%)” value [5] was 13%, the “Total Cell Count” value [5] was 567 and the “Population Apoptotic (%)” value [6] was 60%. For the same molecule, the “Population Fragmented Nuclei (%)” value [6] was 7%, the “Population Healthy Nuclei (%)” value [6] was 79% and the “Population Hoechst High Intensity Objects (%)” value [6] was 6%. The “Population Mitochondria Different-Phenotype (%)” value [6] was 33%, the “Population Mitotic Cells (%)” value [6] was 40% and the “Population Normal (%)” value [6] was 93%. For the same molecule, the “Population Pyknosed Nuclei (%)” value [6] was 13%, the “Population Tubulin-Different-Phenotype (%)” value [6] was 11% and the “Total Cell Count” value [6] was 399. For the same molecule, the “Population Apoptotic (%)” value [7] was 35%, the “Population Fragmented Nuclei (%)” value [7] was 9% and the “Population Healthy Nuclei (%)” value [7] was 73%. For the same molecule, the “Population Hoechst High Intensity Objects (%)” value [7] was 10%, the “Population Membrane Permeable-Phenotype (%)” value [7] was 1% and the “Population Mitochondria Different-Phenotype (%)” value [7] was 51%. For the same molecule, the “Population Mitotic Cells (%)” value [7] was 64%, the “Population Normal (%)” value [7] was 89% and the “Population Pyknosed Nuclei (%)” value [7] was 17%. The “Population Tubulin-Different-Phenotype (%)” value [7] was 70%, the “Total Cell Count” value [7] was 409 and the “Population Apoptotic (%)” value [8] was 45%. The “Population Fragmented Nuclei (%)” value [8] was 7%, the “Population Healthy Nuclei (%)” value [8] was 76% and the “Population Hoechst High Intensity Objects (%)” value [8] was 6%. The “Population Membrane Permeable-Phenotype (%)” value [8] was 0%, the “Population Mitochondria Different-Phenotype (%)” value [8] was 60% and the “Population Mitotic Cells (%)” value [8] was 55%. The “Population Normal (%)” value [8] was 93%, the “Population Pyknosed Nuclei (%)” value [8] was 16% and the “Population Tubulin-Different-Phenotype (%)” value [8] was 60%. The “Total Cell Count” value [8] was 389, the “Population Apoptotic (%)” value [9] was 20% and the “Population Fragmented Nuclei (%)” value [9] was 12%. For the same molecule, the “Population Healthy Nuclei (%)” value [9] was 80%, the “Population Hoechst High Intensity Objects (%)” value [9] was 1% and the “Population Membrane Permeable-Phenotype (%)” value [9] was 1%. For the same molecule, the “Population Mitochondria Different-Phenotype (%)” value [9] was 10%, the “Population Mitotic Cells (%)” value [9] was 79% and the “Population Normal (%)” value [9] was 98%. The “Population Pyknosed Nuclei (%)” value [9] was 6%, the “Population Tubulin-Different-Phenotype (%)” value [9] was 10% and the “Total Cell Count” value [9] was 968. The “Population Apoptotic (%)” value [10] was 46%, the “Population Healthy Nuclei (%)” value [10] was 81% and the “Population Hoechst High Intensity Objects (%)” value [10] was 4%. For the same molecule, the “Population Membrane Permeable-Phenotype (%)” value [10] was 0%, the “Population Mitochondria Different-Phenotype (%)” value [10] was 17% and the “Population Mitotic Cells (%)” value [10] was 53%. The “Population Normal (%)” value [10] was 95%, the “Population Tubulin-Different-Phenotype (%)” value [10] was 15% and the “Total Cell Count” value [10] was 631. The “Population Apoptotic (%)” value [11] was 59%, the “Population Fragmented Nuclei (%)” value [11] was 15% and the “Population Healthy Nuclei (%)” value [11] was 75%. The “Population Hoechst High Intensity Objects (%)” value [11] was 9%, the “Population Membrane Permeable-Phenotype (%)” value [11] was 6% and the “Population Mitochondria Different-Phenotype (%)” value [11] was 25%. For the same molecule, the “Population Mitotic Cells (%)” value [11] was 40%, the “Population Normal (%)” value [11] was 90% and the “Population Pyknosed Nuclei (%)” value [11] was 9%. For the same molecule, the “Population Tubulin-Different-Phenotype (%)” value [11] was 53%, the “Total Cell Count” value [11] was 558 and the “Population Apoptotic (%)” value [12] was 36%. The “Population Fragmented Nuclei (%)” value [12] was 11%, the “Population Healthy Nuclei (%)” value [12] was 79% and the “Population Hoechst High Intensity Objects (%)” value [12] was 3%. The “Population Membrane Permeable-Phenotype (%)” value [12] was 2%, the “Population Mitochondria Different-Phenotype (%)” value [12] was 24% and the “Population Mitotic Cells (%)” value [12] was 63%. The “Population Normal (%)” value [12] was 96%, the “Population Pyknosed Nuclei (%)” value [12] was 8% and the “Population Tubulin-Different-Phenotype (%)” value [12] was 50%. For the same molecule, the “Total Cell Count” value [12] was 482.
